Columns and labels:
Type in all cases: functional
G-401 [1] = experiment: Tested in vitro against human ovarian cancer cells (G-401) for anticancer activity at dose 100 uM (Cell number 1*10 e-4)
Summary of the method: (§1)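 G-401 human ovarian cancer cells seeded at 5 × 10^4 cells/mL in serum-free medium, with or without compound at 0–100 μM. Cultured 3 days at 37 °C under 5% CO₂. Living cells were counted by trypan blue dye exclusion and reported as cell number (×10^-4).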

G-401 [2] = experiment: Tested in vitro against human ovarian cancer cells (G-401) for anticancer activity at dose 1 uM in presence of + beta galactosidase (Cell number 1*10 e-4)
Summary of the method: (§2)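 G-401 human ovarian cancer cells seeded at 5 × 10^4 cells/mL in serum-free medium with compound (0–100 μM) plus E. coli β-galactosidase at 1 unit/mL. Cultured 3 days at 37 °C under 5% CO₂. Viable cells were counted by trypan blue exclusion and reported as cell number (×10^-4).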

G-401 [3] = experiment: Tested in vitro against human ovarian cancer cells (G-401) for anticancer activity at dose 0 uM in presence of + beta galactosidase (Cell number 1*10 e-4); summary of the method: as §2
G-401 [4] = experiment: Tested in vitro against human ovarian cancer cells (G-401) for anticancer activity at dose 100 uM in presence of + beta galactosidase (Cell number 1*10 e-4); summary of the method: as §2
G-401 [5] = experiment: Tested in vitro against human ovarian cancer cells (G-401) for anticancer activity at dose 1 uM (Cell number 1*10 e-4); summary of the method: as §1
G-401 [6] = experiment: Tested in vitro against human ovarian cancer cells (G-401) for anticancer activity at dose 10 uM in presence of + beta galactosidase (Cell number 1*10 e-4); summary of the method: as §2
G-401 [7] = experiment: Tested in vitro against human ovarian cancer cells (G-401) for anticancer activity at dose 0 uM (Cell number 1*10 e-4); summary of the method: as §1
G-401 [8] = experiment: Tested in vitro against human ovarian cancer cells (G-401) for anticancer activity at dose 10 uM (Cell number 1*10 e-4); summary of the method: as §1

Compound	Cell number (G-401 [1])	Cell number (G-401 [2])	Cell number (G-401 [3])	Cell number (G-401 [4])	Cell number (G-401 [5])	Cell number (G-401 [6])	Cell number (G-401 [7])	Cell number (G-401 [8])
Nc1ccn([C@@H]2O[C@H](CO[C@@H]3O[C@H](CO)[C@H](O)[C@H](O)[C@H]3O)[C@@H](O)[C@@H]2O)c(=O)n1	56	15	46	2	41	6	55	38
Nc1ccn([C@@H]2O[C@H](CO)[C@@H](O)[C@@H]2O)c(=O)n1 [CYTARABINE]	0	–	–	–	0	–	55	0

Source: ChEMBL document CHEMBL1127382, “Synthesis of N-acetylglucosamine-modified ara-C and its effect on ovarian cancer cells” (1994)
